Source: ChEMBL document CHEMBL4513216, “Probing the Open Global Health Chemical Diversity Library for Multistage-Active Starting Points for Next-Generation Antimalarials” (ACS Infect Dis, 2020)

Assay: Toxicity liver stage against HepG2, at 10uM
Type: cell-based
Parameters: test concentration 10 uM, cell line HepG2-A16-CD81EGFP
Conditions: human, HepG2-A16-CD81EGFP cells; read-out: INHIBITION
In short: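 Uninfected HepG2-A16-CD81EGFP cells, 3 × 10^3 per well, 1536-well, plated on prespotted compound at 10 μM final, parasite-free screening media added to match infected plates; puromycin 10 μM positive, DMSO 0.5% negative; run in parallel with 48 h PbLuc assay at 37 °C, 5% CO2; viability by CellTiter-Glo luminescence, normalized to controls.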

Row | Compound | cytotoxicity at 10 µM [%]
1 | Cc1noc(C)c1CCC(=O)N[C@@H]1CCC[C@@H](Oc2cccnc2)[C@@H]1O | -0.903
2 | CC1CCCCN1C1CN(C(=O)c2sccc2S(N)(=O)=O)C1 (stereo unspecified) | -1.45
3 | COC(=O)c1cccc(S(=O)(=O)NC(=O)c2cccc(OC)c2OC)c1 | 12.2
4 | CCOC1CC2(CCN(C(=O)COC)CC2)c2cc(F)ccc21 (stereo unspecified) | -136
5 | CS(=O)(=O)N1CC2(CCN(C3COC3)C2)Cc2ccccc21 (stereo unspecified) | 11.9
6 | Cc1cc(CN2C[C@@H]3COC[C@]3(CNC(=O)c3ccsc3)C2)no1 | 1.41
7 | CC(C)(C)N1CCN(C(=O)Nc2cc(C(F)(F)F)c[nH]c2=O)CC1 | 5.08
8 | O=C(c1cccc(S(=O)(=O)NCCc2cscn2)c1)N1CCOCC1 | 5.67
9 | Cc1csc(CN(CC2CCCO2)C(=O)c2cccnc2C)n1 (stereo unspecified) | 0.459
10 | CC(C)c1nccn1-c1cccc(C2CCN(C)CC2)n1 | 0.307
11 | O=C(Nc1ccccc1OCC(F)F)N[C@@H]1C=C[C@H](CO)C1 | -7.14
12 | CC(NS(C)(=O)=O)C(=O)N(C)Cc1csc(-c2ccccc2)n1 (stereo unspecified) | 2.5
13 | CCC(O)Cn1nc(-c2ccc(C(=O)O)cc2)cc1-c1ccc(F)cc1 (stereo unspecified) | 1.24
14 | COc1ccc(F)cc1S(=O)(=O)NCC(O)c1sccc1C (stereo unspecified) | -0.269
15 | O=c1cc(Cn2ccnc2)nc2n1CCCN(S(=O)(=O)C1CC1)C2 | 7.95
16 | O=C(c1cccs1)N1CCOCC2(C1)CN(c1cccnc1)C(=O)CO2 (stereo unspecified) | 3.36
17 | COc1ccccc1N1CCN(Cc2cnc3c(c2)c(C)nn3C)CC1 | -0.949
18 | Cc1cc(Cc2ccccc2F)cc(C2CCCNC2)n1 (stereo unspecified) | 0.00505
19 | Cc1nn(C(C)(C)C)c(=O)n1CC(=O)NC(C)(C)C | 1.45
20 | CN(C)c1nc(N)nc(CN2CCCC2c2cccs2)n1 (stereo unspecified) | 5.21
21 | O=C(c1ccc(F)c(F)c1)N1CCCC1CN1CCCC1 (stereo unspecified) | 2.92
22 | O=C([C@H]1CC[C@@H]2[C@@H](CCN2Cc2ccc(F)cc2)O1)N1CCCO1 | 3.74
23 | O=C(Nc1cc(-c2ccccc2)on1)N1CCN(CCO)CC1 | 3.3

Row | Compound | cytotoxicity at 10 µM [%]
24 | O=C(NCCCn1nc2ccccn2c1=O)Nc1ccc(F)cc1F | -7.43
25 | CSCCCN1C[C@H](NC(=O)c2ccc(CO)cc2)[C@@H](C2CC2)C1 | -11.1
26 | CNCC(=O)N1CCCC1c1cncc(Oc2ccc(F)cc2)n1 (stereo unspecified) | -6.44
27 | CS(=O)(=O)NCc1cncc2c1CCN(CC1CCOC1)C2 (stereo unspecified) | 12.7
28 | O=C(c1ccncn1)N1CCC[C@]2(C[C@@H](OCC3CC3)CO2)C1 | -78.9
29 | COCCN1CCC(CNC(=O)c2cc(C)cc(C)c2)C1 (stereo unspecified) | -7.32
30 | Cc1nn(-c2ccc(F)cc2)c2[nH]nc(N)c12 | 13.6
31 | CCCC(C#N)NC(=O)CCCOc1cccc(C(C)=O)c1 (stereo unspecified) | -46.2
32 | CCC[C@@H](NC(N)=O)C(=O)N1CCc2c(Cl)cccc2C1 | 5.79
33 | CCc1ccc(NC(=O)C(C)Nc2cccc3c2OCCO3)cc1 (stereo unspecified) | 0.788
34 | C=C(C)CN(CC)Cc1nc(C)no1 | -15.8
35 | CCOc1ccc(NC(C)c2nnnn2-c2ccccc2)cc1CO (stereo unspecified) | -5
36 | CCCC(=O)Nc1cnn(CC(=O)Nc2ccc(SC)cc2)c1 | -8.81
37 | Cc1cc(OC(F)F)c(C(=O)N2CCC(CN(C)C)CC2)s1 | 6.04
38 | Cc1oc(CN(C)C(=O)c2ccc(Br)cc2)cc1C(=O)O | 5.5
39 | CN(CCCc1nccn1C)c1nccc(-c2cc(C(=O)O)ccn2)n1 | -4.9
40 | CN(Cc1cccc(O)c1)Cc1cnn(C)c1 | -0.198
41 | COCc1ccccc1C(=O)NS(=O)(=O)c1ccc2c(c1)CCC(=O)N2 | -1.74
42 | COc1ncccc1CNC(=O)Nc1cc(C)nn1C | -5.13
43 | O=C(c1c2c(NCC3CC3)ncnc2n2ccccc12)N1CCCC1 | 9.31
44 | O=C(NCCNc1cnccn1)N1CCN(c2nccs2)CC1 | -0.84
45 | CN1CCN(c2ccc(NC(=O)c3ccoc3)c(C(F)(F)F)c2)CC1 | -4.1
46 | Cc1ccc(C(=O)NC2CCCCNC2=O)c(=O)[nH]1 (stereo unspecified) | -5.49

Row | Compound | cytotoxicity at 10 µM [%]
47 | O=C(NCCC(=O)N1CCCC1)c1ccc(SCc2cccnc2)cc1 | 8.95
48 | F[C@@H]1CN(Cc2cccnc2)C[C@@H]1OCc1nc2ccccc2[nH]1 | 5.22
49 | Cc1nc(COc2ccc(OC3CCCCNC3=O)cc2)oc1C (stereo unspecified) | 15.2
50 | Cn1ccnc1CN1CCCN(C(=O)COCC2CC2)CC1 | -11.8
51 | CC(C)(C)OC(=O)N1CC(=O)N(Cc2ccco2)CC(O)C1 (stereo unspecified) | 4.11
52 | CCc1nnc2n1CCN(C(=O)c1ccc(C)c(S(N)(=O)=O)c1)C2 | -4.55
53 | Cc1ncsc1CN1CCn2c(COCC3CC3)cnc2C1C (stereo unspecified) | -1.82
54 | OC(CN1CCN(CC2CCCCC2)CC1)c1ccccc1 (stereo unspecified) | 1.53
55 | CCc1cnc(C)nc1N1CCN(C(N)=O)CC1 | -46.3
56 | CCCc1cc(NCCn2cccn2)n2ncnc2n1 | 5.28
57 | CCOCCN1C[C@H](c2cccc(OC)c2)[C@@H](N)C1 | -0.786
58 | COc1c(C2CCCN2Cc2c(C)noc2C)c(C)nn1C (stereo unspecified) | 5.73
59 | OCCn1nccc1C1CCN(CCOc2ccc(Cl)cc2)CC1 | -4.68
60 | Cc1cccc(CS(=O)(=O)CC(O)Cn2cccn2)c1 (stereo unspecified) | -2.07
61 | COc1ccc(C[C@H]2CN(C3CCOCC3)CC[C@H]2OCC2CC2)cc1 | -6.57
62 | CC(C)n1cnnc1CN(C)Cc1cnc(-c2ccco2)nc1 | 10.8
63 | CN1CCN(c2ccc(NCc3ccsc3)cn2)CC1 | 2.97
64 | O=C(NCc1cnn2cccnc12)C1CC2(CCNCC2)CN1 (stereo unspecified) | -8.32
65 | Fc1ccccc1OC1CCN(CCn2cc3ccccc3n2)CC1 | 9.25
66 | CCSc1nnc([C@@H](N)CC(C)C)o1 | -2.39
67 | CNC(=O)C1CN(C(=O)c2cccs2)CCN(S(C)(=O)=O)C1 (stereo unspecified) | 2.41
68 | CC(C)(C)NC(=O)[C@@H]1CNC[C@]12Cc1ccccc1C(=O)N2 | -0.42
69 | Cc1nc2c(c(C)c1CC(=O)NCc1ccccc1F)c(=O)[nH]n2C | -5.52

Row | Compound | cytotoxicity at 10 µM [%]
70 | CSCc1ccc(N2CCC(C(O)CC(C)C)CC2)nc1 (stereo unspecified) | 11.4
71 | CC(Cc1ccco1)NC(=O)Nc1ccc(N2CCOCC2)nc1 (stereo unspecified) | 0.813
72 | CS(=O)(=O)NC1CC(=O)N(c2ccccc2Cl)C1 (stereo unspecified) | -0.585
73 | CCc1nnc2n1CCN(Cc1cc(Cl)c3c(c1)OCCO3)C2 | -8.95
74 | CNc1nc(CNC(=O)Nc2cccc(F)c2)cs1 | -5.45
75 | C/C=C(\C)CN1CCC2(CCC(=O)N2OCc2ccccc2F)CC1 | 5.24
76 | CN(CC(O)CO)c1nc(-c2cccnc2)nc2c1CCNC2 (stereo unspecified) | -0.0186
77 | CN1CCN(C[C@@H]2CN(Cc3c(Cl)cncc3Cl)C[C@@H]2CO)CC1 | -124
78 | CCc1nc(NCCn2cccn2)c2c(n1)c(C)nn2C | 5.97
79 | Cc1nc(COC[C@H]2CC[C@H]3NCC[C@H]3O2)cs1 | -5.64
80 | CCSCCN1CCCN(S(C)(=O)=O)CC1 | -2.75
81 | Cc1noc(C)c1CN(C)C(=O)NC1CCCN(S(C)(=O)=O)C1 (stereo unspecified) | -13.9
82 | O=C(Nc1cccc(N2CCN(CC3CC3)CC2)c1)C1CCOC1 (stereo unspecified) | 1.68
83 | CCN(Cc1cccc(C)c1)Cn1nc(C)c2c(C)onc2c1=O | -1.03
84 | O=C1CC(c2ccncc2)C2(CCN(C(=O)c3ccc[nH]3)CC2)N1 (stereo unspecified) | 3.78
85 | CC(=O)N1CCCCC1c1nc2c(c(N3CCCCC3)n1)CN(C)CC2 (stereo unspecified) | -0.0788
86 | COCCCN1CCCN(C(C)c2nc(C3CC3)no2)CC1 (stereo unspecified) | -8.77
87 | O=C([C@H]1CC[C@@H]2[C@@H](CCN2C2CCOCC2)O1)N1CCOCC1 | -0.824
88 | Cc1nc2cc(O)nn2c(C)c1CCC(=O)N(C)CCC(C)C | -146
89 | Cc1ccc2[nH]c(CO[C@H]3CN(C(=O)C4CC4)C[C@H]3F)nc2c1 | -11.6
90 | CCN(C(=O)CN1CCCC1c1ccc(OC)cc1)c1ccccc1 (stereo unspecified) | -2.25
91 | O=C(Cc1ccccn1)N1CC[C@]2(C[C@@H](Oc3ncccc3F)CO2)C1 | -5.79
92 | COc1ccc(CN(C)CC2(O)CCN(C(=O)c3cccn3C)C2)cc1 (stereo unspecified) | 5.4

Row | Compound | cytotoxicity at 10 µM [%]
93 | COCC1(C(=O)N2CCC(c3nccn3CC3CC3)CC2)CCC1 | 4.5
94 | Cc1cccc(CN2C(=O)CC[C@@H]3[C@H]2CCN3C(=O)c2ccsc2)n1 | -85.7
95 | CCCN(CC)C(=O)c1cc2c(c3ccccc3n2C)n1C(=O)N(C)C | -4.89
96 | CCc1cc(N2CCC(NC3CCOCC3)CC2)nc(N(C)C)n1 | -14.5
97 | Cc1cnn(C2CN(Cc3nc4cc(Cl)ccc4n3C)C2)c1 | -1.16
98 | CC(=O)N1CC(C(=O)NCCc2ncc(C)s2)C1 | -1.33
99 | O=C(c1ccc2occc2c1)N1CCC(C(=O)O)(n2cccn2)CC1 | -0.657
100 | CSCC[C@H](NC(C)=O)C(=O)N(C)Cc1ccc(-n2cccn2)cc1 | -122
101 | CCN1CCOCC2(CCCN(C(=O)c3cnccn3)C2)C1 (stereo unspecified) | 6.21
102 | CC(C)S(=O)(=O)N1C[C@H]2OC(=O)N(CCc3cccc(Cl)c3)[C@H]2C1 | 0.642
103 | CCOc1ccc(CNCCCn2ccnc2)cc1Br | -6.81
104 | COc1ccc(F)cc1CSCC(=O)N(C)C1CC1 | 0.611
105 | Cc1nc(C)c(CN2CCOC(Cc3ccccc3Cl)C2)nc1C (stereo unspecified) | 5.32
106 | Cc1ccc(CN2CCCn3nnc(COCC4CC4)c3C2)s1 | -6.51
107 | O=C1NCCCCC1Sc1ccc(F)c(F)c1 (stereo unspecified) | 5.58
108 | Cc1oc(-c2ccco2)nc1CN1CCc2cncnc2C1 | 2.44
109 | Cc1nc[nH]c1CN1CCCC12CCN(c1ccccn1)CC2 | 4.55
110 | Cc1cn[nH]c1C1COCCN1Cc1ccsc1 (stereo unspecified) | 2.56
111 | COCC1CC2(CCN(Cc3nccs3)CC2)CN1Cc1ccccn1 (stereo unspecified) | -98.4
